Assay outcomes: PubChem, Sanford-Burnham Center for Chemical Genomics
hIAP act = human IAP activators, primary screen, biochemical, luminescence, uHTS. activation factor at 10 µM. AID 2524, 2010. purified human IAP, CDP-Star luminescence, 30 min; hits give high values; 1 = vehicle-only enzyme, 0 = enzyme-free background. 0.16% of 330,000 active. Intestinal-type alkaline phosphatase (Homo sapiens), P09923;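 active = activation factor of the enzyme at least 2-fold when tested at 20 µM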
Target sequence (P09923 whole entry, looked up): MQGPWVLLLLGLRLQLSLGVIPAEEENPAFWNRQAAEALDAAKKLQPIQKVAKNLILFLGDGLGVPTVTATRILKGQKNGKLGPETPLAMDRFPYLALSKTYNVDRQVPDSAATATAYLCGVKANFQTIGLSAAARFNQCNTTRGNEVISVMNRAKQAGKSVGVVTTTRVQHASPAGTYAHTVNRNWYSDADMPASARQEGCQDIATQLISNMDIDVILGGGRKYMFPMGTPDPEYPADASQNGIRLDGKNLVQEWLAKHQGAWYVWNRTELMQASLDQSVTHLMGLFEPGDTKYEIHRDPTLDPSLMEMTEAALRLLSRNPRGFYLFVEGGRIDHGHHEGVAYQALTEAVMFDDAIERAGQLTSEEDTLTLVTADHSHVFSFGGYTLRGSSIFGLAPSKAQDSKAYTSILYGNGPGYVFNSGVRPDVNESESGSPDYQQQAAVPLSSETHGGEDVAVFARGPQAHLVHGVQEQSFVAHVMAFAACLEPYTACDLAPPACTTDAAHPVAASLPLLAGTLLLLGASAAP
mIAP block = inhibitors of mouse IAP, primary screen, biochemical, luminescence, uHTS | 0.2% of 330,000 active | intestinal alkaline phosphatase [Mus musculus] | purified mouse IAP, CDP-Star luminescence, 30 min | inhibition, % at 10 µM | AID 2806, 2010;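 active = inhibition of at least 40% at 10 µM in the primary screen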;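 also: plate controls were DMSO with enzyme for no effect and no enzyme wells for full effect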
bIAP inhibitor = bovine intestinal alkaline phosphatase inhibitors, primary screen, selectivity assay for TNAP inhibitor project, biochemical, bovine IAP, CDP-star luminescence. alkaline phosphatase, intestinal [Bos taurus]. 190,000 tested, under 10 active. purified bovine IAP, 30 min. inhibition, % at 20 µM. AID 1019, 2008;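 active = over 50% inhibition of intestinal alkaline phosphatase at 20 µM in the single-dose screen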
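System: purified bovine intestinal alkaline phosphatase (IAP) enzyme; Input: IAP diluted 1/65,000,000 in the well; Measured by: CDP-star luminescence signal; Compound dosing: 20 µM single dose; Incubation: 30 min reaction at room temperature.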
hIAP inh = human IAP inhibitors, primary screen, biochemical, luminescence, uHTS; AID 2544, 2010; purified IAP, CDP-Star luminescence, 30 min; inhibition, % at 10 µM; Intestinal-type alkaline phosphatase (Homo sapiens), P09923; 0.12% of 330,000 active;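 active = inhibition reaching a set limit with compound at 10 µM in the primary screen, cut at about 35% in these data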;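 also: plate controls were DMSO wells with enzyme for no effect and no-enzyme buffer wells for full effect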
mIAP activ = activators of mouse IAP, primary screen, biochemical, luminescence, uHTS. muIAP, CDP-Star luminescence, 30 min; hits give high values; 1 = vehicle-only enzyme signal, 0 = enzyme-free wells. AID 2805, 2010. 0.24% of 330,000 active. intestinal alkaline phosphatase [Mus musculus]. activation factor at 10 µM;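 active = activation factor of at least 2 at 20 µM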
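Assay system: mouse IAP enzyme / Compound: DMSO-dissolved test compounds / Timing: 30 min, room temperature / Measured by: luminescence from enzymatic CDP-Star hydrolysis / Control set: DMSO-only wells, enzyme-free buffer wells as negative control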
bIAP activator = bovine intestinal alkaline phosphatase activators, primary screen, biochemical, bovine IAP, CDP-star luminescence; alkaline phosphatase, intestinal [Bos taurus]; purified bovine IAP, 30 min; hits give high values; fold of DMSO-control signal, blank-subtracted; activation factor at 20 µM; 0.17% of 200,000 active;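 active = activation factor of 2 or more at 20 µM, a signal rise over negative controls twice the positive control's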
mIAP inh conf = inhibitors of mouse IAP, confirmation, biochemical, luminescence, single concentration | shares compounds with mIAP block | purified mouse IAP, CDP-Star luminescence, 30 min | inhibition, % at 10 µM | 4.7% of 11,000 active;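 active = inhibition of at least 40% at 10 µM in either of the two replicates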;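 also: plate controls were DMSO wells with enzyme for no effect and buffer wells lacking enzyme for full effect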
Starred values were filed as active, the others as inactive; i = inactive; nt = no result shown. Sampled rows, rich in hits. Any-hit rate of the full collection: about 0.79%.

SMILES	hIAP act	mIAP block	bIAP inhibitor	hIAP inh	mIAP activ	bIAP activator	mIAP inh conf
Cc1ccc(NC(=O)C2C3/C=C\CCCCC32)cc1C (stereo unspecified)	0.778	-3.4	9.7	22.2	1.03	0.9	nt
O=C(N/N=C/c1cc2c(cc1[N+](=O)[O-])OCO2)c1ccccn1	1	40.0*	nt	-0.2	0.6	nt	58.2*
COc1ccccc1CNC(=O)C1(NC(=O)Nc2ccc(C)cc2)CCCCC1	2.83*	-490.4	-385.8	-182.8	5.9*	4.9*	-243.8
CC(C(=O)Nc1ccc(C(=O)O)c(O)c1)N1C(=O)/C(=C\c2ccco2)SC1=S (stereo unspecified)	1.2	61.6*	nt	-20.3	0.384	nt	73.2*
O=C(Nc1ccc(OC(F)F)cc1)Nc1cccc(C(F)(F)F)c1	1.21	-222.4	12.3	-20.5	3.22*	0.9	-99.2
O=C(c1cccs1)[C@@H]1[C@@H]2C(=O)N(Cc3ccc4c(c3)OCO4)C(=O)[C@@H]2C2c3ccccc3C=CN21 (stereo partly specified)	0.988	46.1*	6.7	1.2	0.539	0.9	43.1*
C[C@H](CO)N1C[C@H](C)[C@@H](CN(C)C(=O)Nc2ccccc2)Oc2ccc(NC(=O)Nc3ccccc3)cc2C1=O	1.13	-207.3	nt	-12.6	3.07*	nt	-122.6
Cc1nnc(SCC(=O)NC2CCCCC2)n1N	0.955	-11.9	nt	4.5	1.12	nt	nt
NNC(=O)c1cc(O)c(O)c(O)c1	0.967	63.4*	24.9	3.3	0.366	0.8	71.1*
O=C(CCO)c1ccc(O)cc1	0.857	45.7*	9.0	14.3	0.543	0.9	47.2*
CCOP(=O)(OCC)C(NC(=O)Nc1ccc(Cl)cc1)C(N)=O (stereo unspecified)	1.02	5.3	13.1	-2.0	0.947	0.9	nt
CC1CCCC(=NNC(=O)C2COc3ccccc3O2)C1 (stereo unspecified)	1.08	-7.3	nt	-8.1	1.07	nt	nt
Cc1ccc(CC2CC(=O)N(c3ccc(C)cc3)C2=O)cc1 (stereo unspecified)	0.987	-0.4	5.0	1.3	1	0.9	nt
Cc1ccc(CNC(=O)C2(NC(=O)Nc3ccc(C)cc3)CCCCC2)cc1	0.96	i	-7.4	4.0	6.62*	1.1	-198.1
CCN1CCN(C(=O)CCn2c(=O)c3cccn3c3cccnc32)CC1	0.893	3.9	nt	10.7	0.961	nt	nt
N=C1/C(=C\c2coc3ccc(O)cc3c2=O)C(=O)N=C2SC=CN12	1.07	58.9*	nt	-6.6	0.411	nt	64.1*
O=C(Nc1cccc(Cl)c1)Nc1cc(S(=O)(=O)N2CCCCC2)ccc1Cl	1.11	-256.9	21.1	-10.8	3.57*	0.8	-107.7
O=[N+]([O-])c1ccc(NS(=O)(=O)N2CCOCC2)cc1	1.03	10.1	nt	-2.7	0.899	nt	nt
CCOC(=O)C1(Cc2cccc(Cl)c2)CCCN(C(=O)C(C)(C)C)C1 (stereo unspecified)	0.967	-6.8	nt	3.3	1.07	nt	nt
COc1ccc(C)cc1N(C(=O)c1snc(C(N)=O)c1N)C(C(=O)NC1CCCC1)c1ccc(F)cc1 (stereo unspecified)	0.979	-0.3	nt	2.1	1	nt	nt
CC(=O)NCc1ccc(-c2csc(NC(=O)CCc3nc4ccccc4c(=O)[nH]3)n2)s1	1.02	45.5*	nt	-2.0	0.545	nt	44.8*
Cc1ccc(NC(=O)CS(=O)CC(=O)N(CC(=O)NC(C)(C)C)c2cccc(C)c2C)cc1 (stereo unspecified)	1.04	-4.7	nt	-3.8	1.05	nt	nt
CCc1ccc(CN2CCC(C(=O)Nc3cccc(-c4nnc(C)s4)c3)CC2)o1	1.21	2.5	nt	-21.0	0.975	nt	nt
Cc1ccc(C2=NC(=O)/C(=C/c3cc(O)c(O)c(Br)c3)S2)cc1	0.86	52.6*	29.0	14.0	0.474	0.7	59.9*
CCn1nc(C)cc1C(=O)N1CCCC(N(C)CCc2ccc(OC)c(OC)c2)C1 (stereo unspecified)	1.15	0.6	nt	-15.1	0.994	nt	nt
SMILES	hIAP act	mIAP block	bIAP inhibitor	hIAP inh	mIAP activ	bIAP activator	mIAP inh conf
C#CCOCCOCCOCCNc1nc(N2CCN(C(=O)CCCCCCCCCCNC(=O)Cn3cc(CCCCCN)nn3)CC2)nc(N2CCN(C(=O)CCCCCCCCCCNC(=O)[C@H]([C@@H](C)CC)n3cc(CCCCCN)nn3)CC2)n1	0.827	-307.8	nt	17.3	4.08*	nt	-267.4
O=C(Nc1cccc(S(=O)(=O)N2CCCCC2)c1)Nc1ccc(Cl)cc1Cl	0.871	-441.4	-5.5	12.9	5.41*	1.1	-340.6
COc1cc(/C=C(\C#N)C(=O)N2CCOCC2)cc(Br)c1O	1.16	3.4	-2.4	-16.2	0.966	1	nt
CSc1cccc(NC(=O)C2CCCN(S(=O)(=O)c3ccc(F)cc3)C2)c1 (stereo unspecified)	1.15	-35.2	12.0	-14.8	1.35	0.9	nt
COc1ccc(N(CC(=O)NCc2ccc(C)cc2)S(=O)(=O)c2c(C)noc2C)cc1	0.839	-7.0	nt	16.1	1.07	nt	nt
Cc1onc(-c2ccccc2)c1CNC(=O)Nc1cccc(Cl)c1	1.26	-302.3	nt	-25.9	4.02*	nt	-132.6
COc1ccccc1NS(=O)(=O)c1cccc(NC(=O)Nc2ccc(Cl)cc2)c1	1.04	-113.0	2.8	-4.0	2.13*	1	-92.2
Nc1c(C(=O)Nc2ccc(Br)cc2)sc2nc(-c3ccco3)ccc12	0.692	37.3	0.0	30.8	0.627	1	nt
O=C1c2c(O)cc(O)cc2O[C@H](c2ccc(O)c(O)c2)[C@H]1O	1.05	51.4*	nt	-5.4	0.486	nt	59.1*
Cc1ccc(C(=O)NNC(=O)c2cccc(S(=O)(=O)N3CCN(c4ccccc4)CC3)c2)cc1	0.955	4.2	-3.1	4.5	0.958	1	nt
O=C(Nc1ccc(Cl)c(Cl)c1)Nc1cc(C(=O)N2CCOCC2)ccc1N1CCCCC1	1.82	i	nt	-82.5	10.1*	nt	-167.3
CC(C)c1ccc(NC(=O)NC2(C(=O)NCc3cccnc3)CCCCC2)cc1	1.72	-52.7	nt	-72.3	1.53	nt	nt
